Compound activity deposited in PubChem BioAssay by several laboratories.
This is a sample that favours compounds with a hit; in the whole collection about 4.1% have one here.
KCNK3 inh = human KCNK3 channel inhibitors, primary screen, CHO cells, FluxOR thallium flux, B-score; B-score at 10 µM; Potassium channel subfamily K member 3 (Homo sapiens), O14649; AID 602410, 2012; FluxOR fluorescence; hits give low values; 340,000 tested, 0.84% active;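 active = B-score under library mean minus 4 SD, starting fluorescence ratio at most library mean plus 5 SD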;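 note: more negative B-score means stronger inhibition of thallium flux through KCNK3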
Target sequence (O14649 whole entry, looked up): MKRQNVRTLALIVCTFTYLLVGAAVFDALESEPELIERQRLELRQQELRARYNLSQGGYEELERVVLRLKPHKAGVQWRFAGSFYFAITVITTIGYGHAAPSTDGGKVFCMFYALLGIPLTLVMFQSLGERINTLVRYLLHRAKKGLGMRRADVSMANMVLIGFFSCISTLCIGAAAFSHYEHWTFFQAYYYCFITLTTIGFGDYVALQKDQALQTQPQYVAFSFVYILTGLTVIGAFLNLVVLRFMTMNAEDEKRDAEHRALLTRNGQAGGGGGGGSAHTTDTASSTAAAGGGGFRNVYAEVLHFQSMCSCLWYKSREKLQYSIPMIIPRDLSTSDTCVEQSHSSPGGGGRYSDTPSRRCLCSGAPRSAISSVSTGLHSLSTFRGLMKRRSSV
KCNK9 inh = KCNK9 potassium channel inhibitors, primary screen, HEK293 cells, thallium flux; B-score at 10 µM; AID 488922, 2010; 310,000 tested, 1.2% active; FluxOR thallium flux fluorescence; hits give low values;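 active = ratio B-score over 3 SD below the library mean, with starting fluorescence within 5 SD of its mean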;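 note: negative B-score means less thallium flux so channel inhibition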
KCNQ1 pot = potentiators or activators of KCNQ1 channel, primary screen, cell-based, thallium flux, high-throughput | Potassium voltage-gated channel subfamily KQT member 1 (Homo sapiens), P51787 | CHO-K1 KCNQ1, thallium flux FluxOR fluorescence; hits give high values | B-score at 10 µM | 310,000 tested, 0.35% active;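 active = fluorescence ratio B-score, a plate-corrected score, at least three library SD, with initial intensity B-score within 5 SD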
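System: Stable KCNQ1 CHO-K1 line | Incubation: 90 min dye loading and 20 min compound exposure, both at room temperature | Measure: Ratio B score | Medium: Assay buffer for compound exposure, DMSO matched across wells | Compound dosing: Single-concentration screen | Probe or stimulus: K+/Tl+ depolarizing stimulus | Measured by: Kinetic FluxOR fluorescence, 10 s baseline plus 110 s post-stimulus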
KCC2 mod = KCC2 cotransporter modulators, thallium flux, primary screen, cell-based, HEK293 KCC2, FluoZin-2 fluorescence, MLSMR; B-score of Tl+ flux slope (higher = more flux/activation; lower = inhibition) at 10 µM; KCC2 cells, thallium flux FluoZin-2 fluorescence; AID 1456, 2008; 190,000 tested, 2.2% active; Solute carrier family 12 member 5 (Homo sapiens), Q9H2X9;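 active = thallium flux slope and its plate-corrected score both differing from the plate sample mean at a set confidence after two filtering rounds, in either direction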;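 note: slope of fluorescence scaled to starting intensity during 10 to 20 s after thallium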
KCNQ1 block = inhibitors of human KCNQ1 channel, primary screen, cell-based, thallium flux, high-throughput; B-score at 10 µM; AID 2642, 2010; CHO-K1 KCNQ1, FluxOR thallium flux fluorescence; hits give high values; Potassium voltage-gated channel subfamily KQT member 1 (Homo sapiens), P51787; 310,000 tested, 1.3% active;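 active = compounds whose thallium flux B-score, printed positive for inhibition, exceeds three library SD while starting fluorescence stays within three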;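 note: channel opened by potassium depolarization with thallium stimulus after 20 min compound exposure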
hERG protect = hERG rescue from dofetilide block, primary screen, cell-based, CHO-hERG, FluxOR thallium flux, dofetilide IC70. dofetilide IC70 present. activation (rescue from dofetilide block), less the hit threshold, % at 10 µM. 310,000 tested, 0.51% active. AID 1511, 2009;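 active = activation above the mean of controls blocked by dofetilide plus 5 SD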;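 note: thallium influx through hERG after potassium depolarization seen as dye fluorescence rise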
Numbers without * were called inactive.

Results for Cc1cc(Sc2ncnc(N)c2[N+](=O)[O-])ncn1 ?
KCNK3 inh: inactive; KCNK9 inh: inactive; KCNQ1 pot: inactive; KCC2 mod: -1.27; KCNQ1 block: 6*; hERG protect: -24.5

Results for CC(C)c1ccc(-n2cccc2/C=C2/C(=N)N3C=CSC3=NC2=O)cc1 ?
KCNK3 inh: inactive; KCNK9 inh: inactive; KCNQ1 pot: inactive; KCC2 mod: 22*; KCNQ1 block: inactive; hERG protect: -2.9

How did Nc1nc(Cl)cc(N2CCCC2)n1 do in these assays?
KCNK3 inh: inactive; KCNK9 inh: inactive; KCNQ1 pot: inactive; KCC2 mod: 0.0394; KCNQ1 block: inactive; hERG protect: -7.2

How did Cc1ncc(CO)c(/C=N/NC(=S)Nc2ccc(Cl)c(Cl)c2)c1O do in these assays?
KCNK3 inh: inactive; KCNK9 inh: inactive; KCNQ1 pot: inactive; KCC2 mod: -1.23; KCNQ1 block: 11*; hERG protect: -27.7

How did CC1C/C(=N/Nc2ccc([N+](=O)[O-])cc2[N+](=O)[O-])CC(C)(C)C1 (stereo not given) do in these assays?
KCNK3 inh: inactive; KCNK9 inh: inactive; KCNQ1 pot: inactive; KCC2 mod: -0.883; KCNQ1 block: 7*; hERG protect: -8.1

What do the screens show for `CC(=O)c1c(C)[nH]c(C(=O)Nc2nc(-c3ccc(-c4ccccc4)cc3)cs2)c1C`?
KCNK3 inh: inactive; KCNK9 inh: inactive; KCNQ1 pot: inactive; KCC2 mod: 1.45; KCNQ1 block: 8*; hERG protect: -28.9

What do the screens show for `C=CCNC(=S)NNc1nc2c(c(=O)[nH]1)C1(CCCCC1)Cc1ccccc1-2`?
KCNK3 inh: inactive; KCNK9 inh: inactive; KCNQ1 pot: inactive; KCC2 mod: -0.054; KCNQ1 block: 8*; hERG protect: -14.2

Results for O=C(NCCN1CCN(Cc2ccccc2)CC1)Nc1cc(Cl)cc(Cl)c1 ?
KCNK3 inh: inactive; KCNK9 inh: inactive; KCNQ1 pot: inactive; KCC2 mod: 1.06; KCNQ1 block: 6*; hERG protect: -24.1

How did COc1ccc(NC(=O)CSc2nnc(-c3cnccn3)n2C)cc1OC do in these assays?
KCNK3 inh: inactive; KCNK9 inh: inactive; KCNQ1 pot: inactive; KCNQ1 block: inactive; hERG protect: -4.2

Results for COc1ccc(C(=O)CC(=O)C(=O)Nc2ccccc2)cc1 ?
KCNK3 inh: inactive; KCNK9 inh: inactive; KCNQ1 pot: inactive; KCNQ1 block: inactive; hERG protect: 5.0*

How did CC1CC(C)CN(c2ncc3c(n2)CC(c2ccc(Cl)cc2)CC3=O)C1 (stereo not given) do in these assays?
KCNK3 inh: inactive; KCNK9 inh: inactive; KCNQ1 pot: inactive; KCNQ1 block: 6*; hERG protect: -10.0

Results for CCOc1cc(/C=C2/C(=O)ON=C2C)cc(Br)c1O ?
KCNK3 inh: inactive; KCNK9 inh: inactive; KCNQ1 pot: inactive; KCNQ1 block: 9*; hERG protect: -13.1

Results for O=C(CCl)N(c1ccccc1)c1c[nH]c2ccccc12 ?
KCNK3 inh: inactive; KCNK9 inh: inactive; KCNQ1 pot: inactive; KCC2 mod: -1.76; KCNQ1 block: inactive; hERG protect: -3.5

Results for Cn1cc(/C=C/c2cc[n+](C)cc2)c2cc(Cl)ccc21 ?
KCNK3 inh: inactive; KCNK9 inh: inactive; KCNQ1 pot: inactive; KCNQ1 block: 12*; hERG protect: -31.9

How did Cc1ccc(S(=O)(=O)N2CCOCC2)cc1NC(=O)COC(=O)Cc1ccc(Cl)cc1 do in these assays?
KCNK3 inh: inactive

Results for COCCCNC(=S)NNC(=S)Nc1cccc(Cl)c1 ?
KCNK3 inh: inactive; KCNK9 inh: inactive; KCNQ1 pot: inactive; KCC2 mod: -0.0598; KCNQ1 block: 6*; hERG protect: -9.2

How did Cn1c(SCC(=O)NCCc2ccccc2)nnc1C1CCCCC1 do in these assays?
KCNK3 inh: inactive; KCNK9 inh: inactive; KCNQ1 pot: inactive; KCNQ1 block: inactive; hERG protect: -0.3

How did CO/N=C\CC(=O)Nc1ccc(Cl)cc1Cl do in these assays?
KCNK3 inh: inactive; KCNK9 inh: inactive; KCNQ1 pot: inactive; KCC2 mod: -1.68; KCNQ1 block: inactive; hERG protect: -5.6

How did CC(=O)c1cccc(NC(=S)NC(=O)c2cccc(Cl)c2)c1 do in these assays?
KCNK3 inh: inactive; KCNK9 inh: inactive; KCNQ1 pot: inactive; KCC2 mod: 15.6*; KCNQ1 block: inactive; hERG protect: 1.7

Results for C/C(=N\NC(=O)Cc1ccccc1)c1ccc(Br)s1 ?
KCNK3 inh: inactive; KCNK9 inh: inactive; KCNQ1 pot: inactive; KCNQ1 block: inactive; hERG protect: -4.9

What do the screens show for `Cc1ccc2nc(-c3ccccc3)cc(C(=O)Nc3cccnc3)c2c1`?
KCNK3 inh: inactive

How did C[C@@H]1C[C@H]2[C@@H]3CCC4=CC(=O)C=C[C@]4(C)[C@@]3(Cl)[C@@H](O)C[C@]2(C)[C@@]1(OC(=O)c1ccco1)C(=O)CCl do in these assays?
KCNK3 inh: inactive

How did CCCc1cc(=O)n2[nH]c(-c3ccc(OC)cc3)nc2n1 do in these assays?
KCNK3 inh: inactive; KCNK9 inh: -7.78*; KCNQ1 pot: inactive; KCC2 mod: 0.523; KCNQ1 block: inactive; hERG protect: -5.8

Results for CCOc1ccc(NC(C)c2cc(Cl)ccc2O)cc1 (stereo not given) ?
KCNK3 inh: inactive; KCNK9 inh: inactive; KCNQ1 pot: inactive; KCC2 mod: -0.0708; KCNQ1 block: inactive; hERG protect: -4.6

How did C=CCn1c(SCC(=O)c2ccccc2)nnc1-c1cc2ccccc2o1 do in these assays?
KCNK3 inh: inactive; KCNK9 inh: inactive; KCNQ1 pot: inactive; KCC2 mod: -2.01; KCNQ1 block: inactive; hERG protect: -7.3

Results for CN(C)S(=O)(=O)N(Cc1ccc(Br)cc1)c1ccccc1 ?
KCNK3 inh: inactive; KCNK9 inh: -7.43*; KCNQ1 pot: inactive; KCC2 mod: -1.63; KCNQ1 block: inactive; hERG protect: -8.2
